According to ChEMBL document CHEMBL1765072, “Inhibition of amyloidogenesis by nonsteroidal anti-inflammatory drugs and their hybrid nitrates” (J Med Chem, 2011):
The source made the active and inactive calls. The calls are words filed in the database; no cut-off is given here.

Legend:
N2a [1] = assay: Antiamyloidogenic activity in mouse N2A cells transfected with human APP Swedish mutant assessed as increase of amyloid beta (1 to 42) level at 100 uM after 24 hrs by ELISA; assay type: functional, cell-based
N2a [2] = assay: Antiamyloidogenic activity in mouse N2A cells transfected with human APP Swedish mutant assessed as increase of amyloid beta (1 to 42)/(1 to 40) ratio at 100 uM after 24 hrs by ELISA; assay type: functional, cell-based
[3] = Cytotoxicity against mouse RAW264.7 cells assessed as cell viability at 100 uM after 24 hrs by MTT assay relative to control; assay type: cell-based; details: read-out: Activity
How it was run: (§1)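 RAW 264.7 cells given 0.5 mg/ml MTT in medium for 4 h, washed with PBS; formazan dissolved in DMSO, shaken 30 min, absorbance read at 570 nm against a 630 nm reference. Viability expressed relative to DMSO control.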

N2a [4] = assay: Antiamyloidogenic activity in mouse N2A cells transfected with human APP Swedish mutant assessed as increase of amyloid beta (1 to 40) level at 100 uM after 24 hrs by ELISA; assay type: functional, cell-based
RAW264.7 [5] = assay: Antiinflammatory activity against mouse RAW264.7 cells assessed as LPS-induced nitrate production at 100 uM treated 30 mins before LPS challenge measured after 24 hrs by Griess reagent method relative to control
N2a [6] = assay: Antiamyloidogenic activity in mouse N2A cells transfected with human APP Swedish mutant assessed as amyloid beta (1 to 42) level at 1 uM after 24 hrs by ELISA relative to control
[7] = Cytotoxicity against mouse RAW264.7 cells assessed as cell viability at 10 uM after 24 hrs by MTT assay relative to control; assay type: cell-based; details: read-out: Activity; how it was run: as §1
RAW264.7 [8] = assay: Antiinflammatory activity against mouse RAW264.7 cells assessed as LPS-induced nitrate production at 10 uM treated 30 mins before LPS challenge measured after 24 hrs by Griess reagent method relative to control
N2a (Mus musculus) = assay: Cytotoxicity against mouse N2a/APPsw cells assessed as cell viability at 1 uM after 24 hrs by MTT assay relative to control
N2a [9] = assay: Antiamyloidogenic activity in mouse N2A cells transfected with human APP Swedish mutant assessed as reduction of amyloid beta (1 to 42) level at 0.5 uM after 24 hrs by ELISA; assay type: functional, cell-based
How it was run: (§2)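 N2a/APPsw cells (25 × 10⁴/well, plated 24 h prior) washed with PBS and treated with drug in DMEM with 0.2 % FBS for 24 h. Supernatant got NaN₃ (0.01 % final) and protease inhibitors, was centrifuged, and Aβ1–42 was measured by human sandwich ELISA. Values normalized to DMSO vehicle; mean and s.e.m., at least 4 experiments on separate passages.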

N2a [10] = assay: Antiamyloidogenic activity in mouse N2A cells transfected with human APP Swedish mutant assessed as reduction of amyloid beta (1 to 42) level at 10 uM after 24 hrs by ELISA; assay type: functional, cell-based; how it was run: as §2
N2a [11] = assay: Antiamyloidogenic activity in mouse N2A cells transfected with human APP Swedish mutant assessed as increase of amyloid beta (1 to 37) level at 10 uM after 24 hrs by ELISA; assay type: functional, cell-based; details: in the assay text read “immunoprecipitation MALDI-TOF” for “ELISA”
How it was run: (§3)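 N2a cells stably expressing Swedish-mutant human APP, 1 × 10⁶ cells/well, drug-treated 24 h in DMEM with 0.2 % FBS without G418. Conditioned media got NaN₃, protease inhibitors and a ~1 ng/mL Aβ1–43 internal standard, then biotinylated 4G8/6E10 immunoprecipitation and linear-positive MALDI-TOF. Peak heights were normalized to Aβ1–43, then to DMSO control.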

N2a [12] = assay: Antiamyloidogenic activity in mouse N2A cells transfected with human APP Swedish mutant assessed as increase of amyloid beta (1 to 38) level at 10 uM after 24 hrs by ELISA; assay type: functional, cell-based; details: in the assay text read “immunoprecipitation MALDI-TOF” for “ELISA”; how it was run: as §3

SMILES	level, % of control at 1 µM (N2a [6])	viability at 24 h, 10 µM [7]	level, % of control at 10 µM (RAW264.7 [8])	viability at 24 h, 1 µM (N2a (Mus musculus))	other results
O=C(OCCBr)C1(c2ccc(-c3ccc(Cl)c(Cl)c3)c(F)c2)CC1	–	–	–	–	Activity (N2a [1]): Active; Activity (N2a [2]): Active; viability at 24 h, 100 µM [3]: 114%; Activity (N2a [4]): Active; level, % of control at 100 µM (RAW264.7 [5]): 27.8%
CSc1ccc(/C=C2/C(C)=C(CC(=O)O)c3cc(F)ccc32)cc1 [SULINDAC SULFIDE]	82.6%	–	–	–	–
CCNC(=O)CC1=C/C(=C/c2ccc(SC)cc2)c2ccc(F)cc21	95.7%	104%	80.4%	–	–
CCC(C#N)(CC)c1ccc(-c2cccc3ccccc23)c(F)c1	105%	107%	91.3%	91.6%	–
O=C(O)C1(c2ccc(-c3ccc(F)cc3)c(F)c2)CC1	90.4%	102%	86.4%	102%	–
COc1ccc2c(c1)c(CC(=O)NCCc1cccnc1)c(C)n2C(=O)c1ccc(Cl)cc1	135%	95.6%	100%	–	–
O=C(OCCO[N+](=O)[O-])C1(c2ccc(-c3ccccc3)c(F)c2)CC1	–	–	–	–	viability at 24 h, 100 µM [3]: 113%; inhibition (N2a [9]): Active; level, % of control at 100 µM (RAW264.7 [5]): 47.3%
O=C(OCCO[N+](=O)[O-])C1(c2ccc(-c3ccc(Cl)c(Cl)c3)c(F)c2)CC1	–	–	–	–	viability at 24 h, 100 µM [3]: 135%; level, % of control at 100 µM (RAW264.7 [5]): 40%
N#CC(F)(F)c1ccc(-c2ccc(F)cc2)c(F)c1	125%	98.2%	75.7%	98.2%	–
CSc1ccc(/C=C2/C=C(CC(=O)NCc3ccccc3)c3cc(F)ccc32)cc1	94.5%	100%	58.4%	–	–
COc1ccc2c(c1)c(CC(=O)Nc1ccc(Cl)cc1)c(C)n2C(=O)c1ccc(Cl)cc1	295%	92.2%	68.6%	–	–
NC(=O)C(F)c1ccc(-c2ccc(F)cc2)c(F)c1 (stereo not given)	–	90.6%	74.7%	69.1%	–
COc1ccc2c(c1)c(CC(=O)O)cn2C(=O)c1ccc(Cl)cc1	102%	97.9%	65.9%	–	–
CCC(CC)(C(=O)O)c1ccc(-c2ccccc2)c(F)c1	124%	–	–	95.5%	–
O=C(O)C1(c2ccc(-c3ccc(C(F)(F)F)cc3)c(F)c2)CC1	99.3%	–	–	97.2%	viability at 24 h, 100 µM [3]: 102%; level, % of control at 100 µM (RAW264.7 [5]): 62.4%
O=C(O)C(F)c1ccc(-c2ccccc2)c(F)c1 (stereo not given)	91.8%	92.7%	81.5%	98.7%	–
O=C(O)C(O)c1ccc(-c2ccc(F)cc2)c(F)c1 (stereo not given)	106%	102%	76.3%	99.7%	–
N#CC(F)c1ccc(-c2ccc(F)cc2)c(F)c1 (stereo not given)	–	84.5%	65.3%	69.4%	–

SMILES	level, % of control at 1 µM (N2a [6])	viability at 24 h, 10 µM [7]	level, % of control at 10 µM (RAW264.7 [8])	viability at 24 h, 1 µM (N2a (Mus musculus))	other results
NC(=O)C(F)(F)c1ccc(-c2ccccc2)c(F)c1	115%	100%	82.2%	102%	–
CC(F)(C(=O)O)c1ccc(-c2ccccc2)c(F)c1 (stereo not given)	98.8%	99.7%	80.8%	101%	–
C[S+]([O-])c1ccc(/C=C2/C=C(CC(=O)O)c3cc(F)ccc32)cc1 (stereo not given)	95%	104%	91.6%	–	–
COc1ccc2c(c1)c(CNCCO)c(C)n2C(=O)c1ccc(Cl)cc1	118%	100%	52.5%	–	–
O=C(O)CC1=C/C(=C/c2ccc(SC(F)(F)F)cc2)c2ccc(F)cc21	99.4%	104%	1.7%	–	–
O=C(OCCBr)C1(c2ccc(-c3ccccc3)c(F)c2)CC1	–	–	–	–	viability at 24 h, 100 µM [3]: 109%; level, % of control at 100 µM (RAW264.7 [5]): 18.9%
NC(=O)C(F)(F)c1ccc(-c2ccc(F)cc2)c(F)c1	109%	98.8%	84.1%	95.9%	–
N#CC(F)c1ccc(-c2ccccc2)c(F)c1 (stereo not given)	65.6%	–	–	93.1%	–
O=C(O)C1(c2ccc(-c3ccccc3)c(F)c2)CC1	69.5%	–	–	103%	viability at 24 h, 100 µM [3]: 101%; level, % of control at 100 µM (RAW264.7 [5]): 60.7%
O=C(O)C(O)c1ccc(-c2ccccc2)c(F)c1 (stereo not given)	82.5%	89.1%	59%	101%	–
O=C(OCCO[N+](=O)[O-])C1(c2ccc(-c3ccc(C(F)(F)F)cc3)c(F)c2)CC1	–	–	–	–	viability at 24 h, 100 µM [3]: 128%; level, % of control at 100 µM (RAW264.7 [5]): 42.8%
NC(=O)C(F)c1ccc(-c2ccccc2)c(F)c1 (stereo not given)	101%	–	–	103%	–
O=C(O)CC1=C/C(=C/c2ccc(C(F)(F)F)cc2)c2ccc(F)cc21	91%	100%	29.2%	–	–
O=C(OCCBr)C1(c2ccc(-c3ccc(C(F)(F)F)cc3)c(F)c2)CC1	–	–	–	–	viability at 24 h, 100 µM [3]: 113%; level, % of control at 100 µM (RAW264.7 [5]): 14.7%
O=C(O)C1(c2ccc(-c3ccc(Cl)c(Cl)c3)c(F)c2)CC1	125%	–	–	–	viability at 24 h, 100 µM [3]: 19.1%
CCC(C#N)(CC)c1ccc(-c2ccccc2)c(F)c1	125%	–	–	97.3%	–
CC1=C(CC(=O)O)c2cc(F)ccc2/C1=C\c1ccc([S+](C)[O-])cc1 (stereo not given)	100%	104%	85.7%	–	inhibition (N2a [10]): Active; Activity (N2a [11]): Active; Activity (N2a [12]): Active
